Source: PubChem BioAssay
DDE Tn6 FP inh: inhibitors of Tn6 peptide binding to human fibrin DD(E); P02675; Fibrin DD(E) TRITC-Tn6 fluorescence polarization displacement; inhibition, % at 8.3 µM; 370,000 compounds, 0.21% hits;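 active means inhibition above a per-campaign cutoff: mean of compounds within control limits plus 3 SD, cut at about 15% in these data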;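 further: 0% = median of all compound wells on the plate and 100% = blocking peptide control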
NRP1-CendR mod: NRP-1/CendR interaction modulation. FAM-RPARPAR peptide binding to NRP-1, fluorescence polarization. inhibition, % at 25 µM. 360,000 compounds, 0.85% hits;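 active means inhibition or corrected inhibition above about 18%, plus a signal ratio from 0.5 to 1.5, limit read from the data, passing the limit was not always enough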
PLCg1 inh: PLC-gamma1 (human) inhibition, primary screen; inhibition, % at 12.2 µM; purified PLC-gamma1, fluorogenic substrate, fluorescence; P19174; AID 720700; 370,000 compounds, 0.84% hits; in the data active means inhibition above about 9.5%
proKLK7 act: activators of human kallikrein-7 zymogen; P49862; purified proKLK7, EDANS-DABCYL substrate fluorescence; 100% is mature enzyme control, 0% vehicle; activation, % at 7 µM; 370,000 compounds, 0.9% hits; AID 652039;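 active means activation above the mean of all tested compounds plus 3 SD, computed per campaign excluding outliers beyond control limits, cut at about 13% in these data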
DDE Tn7 FP inh: inhibitors of Tn7 peptide binding to human fibrin DD(E); P02675; FP displacement of FITC-Tn7 peptide from fibrin DD(E); 0% = median of compound wells per plate; inhibition, % at 8.3 µM; 370,000 compounds, 0.13% hits; AID 720508;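 active means inhibition above the mean of compounds falling within the control limits plus 3 SD of them, cut at about 14% in these data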;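 further: 0% = plate median of compound wells and 100% = 10 µM Aha-Tn7 peptide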
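Test system – human fibrin DD(E) · Times – 10 min preincubation, 3 h with tracer, room temperature · Detection – fluorescence polarization of the labelled Tn7 tracer · Measure – percent inhibition normalized to high-control wells · Benchmarks – high control wells with 10 µM unlabelled Aha-Tn7 peptide (full inhibition) · Repeats – singlicate testing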
PLC-beta3 inh: PLC-beta3 (human) inhibition, primary screen; Q01970; Purified PLC-beta3, fluorogenic substrate, fluorescence; inhibition, % at 12.2 µM; 370,000 compounds, 0.18% hits; AID 720704; in the data active means inhibition above about 11%;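 further: 0% = median of compound wells on plate and 100% = full blocker control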
KLK7 act conf: confirmation of human kallikrein-7 zymogen activators | shares compounds with proKLK7 act | activation, % at 7 µM | purified proKLK7, EDANS-DABCYL substrate fluorescence; scaled: vehicle 0, mature enzyme 100 | AID 686949 | 3,200 compounds, 68% hits;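 active means activation, as change over the incubation, above the mean of all tested compounds plus 3 SD, cut at about 13% in these data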
EDANS interfere: optically interferes with EDANS-DABCYL signal, flagging KLK7 hits. AID 686952. 3,200 compounds, 80% hits. EDANS-DABCYL substrate fluorescence interference, no enzyme, 4 h; solvent 0%, active enzyme control 100%. activation, % at 7 µM. shares compounds with proKLK7 act;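 active means activation above the all-compound mean plus 3 SD, ignoring values outside control-based bounds, cut at about 4.8% in these data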;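 further: value is the 4 h activation minus the activation read at time zero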
K7 EDANS ctr: optically interferes with EDANS-DABCYL fluorescence, kallikrein-7 activator counter-screen. EC50, µM. EDANS-DABCYL peptide fluorescence interference, no enzyme. shares compounds with proKLK7 act. 250 compounds, 20% hits. AID 720493;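 active means compounds that raise the fluorescence signal in this interference counterscreen, with EC50 at or below 10 µM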;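 further: intact quenched peptide substrate alone read at 355 nm excitation and 520 nm emission; signal is fluorescence gain from T0 to T4 after four hours at room temperature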
* marks the source's active call; other numbers are inactive results; i = inactive; / = no result shown. In the library only some 3% were active in any assay of this set; here they are far more common.

SMILES	DDE Tn6 FP inh	NRP1-CendR mod	PLCg1 inh	proKLK7 act	DDE Tn7 FP inh	PLC-beta3 inh	KLK7 act conf	EDANS interfere	others
Cc1cc(C)c2c(N)c(C(=O)Nc3ccccc3F)sc2n1	-6	6	i	23*	-3	i	-14	-14
Cc1cc2c(c(=O)o1)[C@@]1(C(=O)N(C)c3ccccc31)C1=C(CCCC1=O)O2	5	/	-1	1	2	-2	/	/
CCCCN(C)CCNC(=O)c1cc2c(-c3cccc(OC)c3)nn(C)c2s1	-2	8	-204	13*	6	-263	10	15*
CN1CCN(C2CN(Cc3cn(Cc4ccc(C(F)(F)F)cc4)nn3)S(=O)(=O)C2)CC1 (configuration not stated)	-1	-5	-2	1	-4	-1	/	/
COc1ccc(NC(=O)CN2CCC(C)CC2)c([N+](=O)[O-])c1	-6	2	-3	1	3	3	/	/
Cc1ccc2c(c1)C(CS(=O)(=O)NC1CCCC1)NC2 (configuration not stated)	2	/	-9	-1	-8	-10	/	/
Cc1ccc2nc(NCCO)nc(-c3ccccc3)c2c1	12	-5	i	19*	10	i	0	-4
COCC(=O)N1[C@H](CO)[C@@H](c2ccc(-c3cccnc3)cc2)[C@H]1CN(C)S(=O)(=O)c1ccccc1[N+](=O)[O-]	-4	/	-5	0	-1	-4	/	/
C#CCOCCOCCOCCNc1nc(N2CCN(C(=O)Cn3cc(CCCN=C(N)N)nn3)CC2)nc(N2CCN(C(=O)[C@H](Cc3ccc(O)cc3)n3cc(CCO)nn3)CC2)n1	-1	/	3	/	-6	4	/	/
NS(=O)(=O)c1ccc(NCc2c(F)cccc2Cl)cc1	-2	-37	3	0	-5	2	/	/
O=C(OC12CCCN(C1)/C(=C/c1ccncc1)C2)c1ccc(F)cc1 (configuration not stated)	4	/	-4	0	-8	-8	/	/
COc1ccccc1C1C2=C(CC(C)(C)CC2=O)Nc2nnnn21 (configuration not stated)	-1	-2	-5	15*	-4	-1	22*	20*
O=C(NCCc1ccccn1)c1cccc(S(=O)(=O)N2CCc3ccccc32)c1	3	1	0	0	-1	-36	/	/
CCOc1ccc(S(=O)(=O)NCCCN2CCOCC2)c2ccccc12	8	-5	-2	0	3	-4	/	/
C[C@H](O)[C@@H]1C(=O)N2CCc3c([nH]c4ccccc34)[C@@H]2C[C@@H]1N(C)C(=O)Nc1ccccc1	-3	-23	-445	26*	3	i	6	6.5*
Nc1ccc2nn(-c3ccc(F)cc3)nc2c1	1	9	i	45*	3	i	66*	77*
CC(C)(C)c1ccc(CN2N=Nc3ccccc3S2(=O)=O)cc1	0	-13	-29	21*	6	-42	0	1
COC(=O)C1CN(CC(C)C)CCS(=O)(=O)N1Cc1ccc(Cl)cc1 (configuration not stated)	-4	/	1	1	-5	4	/	/
N=c1c(C(=O)NCC2CCCO2)cc2c(=O)n3ccccc3nc2n1Cc1cccnc1 (configuration not stated)	5	12	i	134*	-2	i	35*	33*
CSc1ccc(/C=C/C(=O)OCC(=O)NC2CC2)cc1	3	5	-373	21*	-1	-494	23*	25*
CCOc1ccc(-c2cc(C(=O)O)c3ccccc3n2)cc1	1	-11	i	33*	3	i	60*	69*
CCOC(=O)COc1ccc2nsnc2c1Cl	-3	1	-320	38*	0	-361	37*	41*
CCOc1ccc(/C(O)=C2/C(=O)C(=O)N(c3ccccn3)C2c2ccc(F)cc2)c(C)c1 (configuration not stated)	-4	14	-45	14*	4	-65	19*	20*
O=C(Nc1ccc2c(c1)C(=O)NC2=O)c1ccc(S(=O)(=O)N2CCCC2)cc1	0	2	-29	86*	2	-35	90*	40*	K7 EDANS ctr=8.5*
CC(=O)NN1C(=O)c2ccccc2NC1c1ccccc1F (configuration not stated)	-6	-4	-374	29*	6	i	19*	18*
SMILES	DDE Tn6 FP inh	NRP1-CendR mod	PLCg1 inh	proKLK7 act	DDE Tn7 FP inh	PLC-beta3 inh	KLK7 act conf	EDANS interfere	others
O=C1C2C(C(=O)N1/N=C/c1ccco1)C1C=CC2C12CC2 (configuration not stated)	7	2	2	0	-4	3	/	/
Cc1c(NC2=NC3(CCCCC3)Cc3ccccc32)c(=O)n(-c2ccccc2)n1C	2	-5	0	-1	6	1	/	/
O=c1cc(O)c2ccc(O)cc2o1	2	-2	-7	6	6	-13	/	/
CCOC(=O)NC(=O)/C(C#N)=C\Nc1ccc(Cl)cc1Cl	-2	-4	-3	0	-3	2	/	/
COc1ccc(Cl)cc1C(=O)Nc1nc2ccccc2[nH]1	9	5	-132	27*	10	-184	-3	-15
CCCC(=O)Nc1ccc2nn(-c3ccc(OC)cc3)nc2c1	2	10	i	18*	1	i	35*	-4	K7 EDANS ctr=>70
O=C1CC(O)(C(F)(F)F)Oc2c1ccc1ccccc21 (configuration not stated)	-2	5	-285	54*	-4	-300	4	5.3*
COc1ccc(N/C=C/C(=O)c2ccccc2)cc1	-3	8	-17	0	-4	-23	/	/
CC(C)CNC(=O)OCc1cn(Cc2cccc(F)c2F)nn1	1	/	0	0	8	0	/	/
COC(=O)c1ccc(C(=O)OC)c(NC(=O)/C=C/C(=O)O)c1	-7	5	-499	16*	-10	i	1	2
CCOC(=O)CC(=O)CSc1nccc(-c2cccnc2)n1	-8	-4	-12	1	-1	-26	/	/
O=C(Nc1ccc(F)cc1)OCc1cn(Cc2ccc(F)c(F)c2)nn1	-2	/	3	0	-5	-5	/	/
COc1cc2cncc(Cc3ccccc3)c2cc1O	13	-1	-196	22*	5	-240	17*	21*
O=C(NCc1cccnc1)O[C@H]1CC[C@@]23CCCN2C(=O)CCC[C@H]3C1	-6	/	1	/	1	2	/	/
c1ccc(CNc2nc(Oc3ccncc3)c3sccc3n2)cc1	5	5	-410	15*	-5	i	10	4.9*
